Screening results from PubChem.
Xi reactivation: reactivates the inactive X chromosome in mouse fibroblasts; XiGFP mouse fibroblasts, % GFP-positive cells imaging, 3 d; cells co-treated with 5-aza-dC sensitizer; scaled so ellipticine positive control = 100%; activation, % at 7.58 µM; 0.055% of 360,000 active; AID 743238;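 active means mean normalized replicate activation at least 10% and every replicate at or above 10%; inconclusive means only one of the two criteria met; inactive means mean below 10% and not all replicates reach 10%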;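 further: 0% = median of on-plate neutral control wells and 100% = ellipticine 6 µM median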
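System: XiGFP fibroblasts, SV40-immortalized. Medium: DMEM plus 5-aza-dC sensitizer. Doses: single point. Timing: 3 d treatment, 15 min room-temperature fixation. Control set: ellipticine 6 µM.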
CaV13 ICDI inh: Primary screen for inhibitors of IQ motif and Ca2+-dependent inactivation inhibitor domain binding in CACNA1D, Förster resonance energy transfer in living cells, …; HEK cells, CFP/YFP FRET ICDI-IQ, plate reader, 10 min; percent FRET-ratio fall versus neutral wells; inhibition, % at 12.3 µM; 0.098% of 340,000 active;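 active means mean replicate inhibition of at least 30% and at least 1% of replicates passing that level; inconclusive means only one of the two criteria is met; inactive means neither criterion is met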;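 further: 0% = median of the neutral control wells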
TWEAK-Fn14 inh: TWEAK-Fn14 signaling inhibition | TWEAK-stimulated Fn14 reporter cells, luciferase luminescence, 8 h | inhibition, % at 10 µM | 2% of 360,000 active; in the data active means inhibition above about 50%
LGR2 antag: inhibitors of bursicon-induced Drosophila LGR2 receptor cAMP signaling; HEK293 LGR2, CRE-luciferase, bursicon-stimulated, 4 h; 0.35% of 380,000 active; inhibition, % at 9.99 µM; AID 720647;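 active means drop in luminescence signal, shown as inhibition above about 50% in the replicate tests, limit read from the data, passing the limit was not always enough; inconclusive means probably only some replicates passing the limit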;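 further: agonist challenge used bursicon conditioned medium at about half maximal strength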
TROY signal inh: blocks TROY-dependent signaling in reporter cells; Q293 LMP1-TROYcd NF-kB luciferase reporter, 4 h; inhibition, % at 10 µM; 0.98% of 360,000 active;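 active means compounds whose plate-normalised and pattern-corrected inhibition of the luciferase reporter signal at the single screening dose is 50% or more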
The depositor's hits bear a star; ? = inconclusive; / = no result given. In the library only some 2% were active in any assay of this set; here they are far more common.

SMILES	Xi reactivation	CaV13 ICDI inh	TWEAK-Fn14 inh	LGR2 antag	TROY signal inh
COc1ccc(-c2cn[nH]c2-c2ccc(OCC(=O)NN)cc2O)cc1	0.0	-17.8	53.8*	6.6	42.0
COc1ccc(C(=O)Nc2cccc(/C=C/c3nc4ccccc4c(=O)[nH]3)c2)cc1	-0.1	-4.1	56.7*	2.5	26.6
C[C@@H]1CN([C@@H](C)CO)C(=O)Cc2cc(NC(=O)c3ccncc3)ccc2O[C@H]1CN(C)Cc1ccccc1	0.2	/	/	-11.2	/
C[C@@H]1CCCCO[C@@H](CN(C)Cc2ccc(Cl)c(Cl)c2)[C@H](C)CN([C@H](C)CO)C(=O)c2cc(NS(C)(=O)=O)ccc2O1	-0.9	/	/	23.0	/
Cn1c(=O)c2c(nc(NCCNC(=O)c3ccco3)n2Cc2ccc(F)cc2)n(C)c1=O	0.0	-6.2	31.1	-2.3	4.5
COCCCNc1ccn2nc(-c3ccc(OCc4ccccc4)cc3)cc2n1	0.0	-3.8	78.5*	-23.2	49.4
Cc1cc(F)ccc1-c1cc(C(=O)NCc2cc(C(F)(F)F)cc(C(F)(F)F)c2)[nH]n1	0.6	-11.0	-53.1	-9.8	30.1
O=C(OCCN1C(=O)c2cccc3c(N4CCOCC4)ccc(c23)C1=O)c1ccccc1Cl	0.6	-18.3	104.1*	75.6*	73.4*
O=C(/C=C/c1ccc(O)cc1)c1ccc(NC2=C(N3CCCCC3)C(=O)c3ccccc3C2=O)cc1	/	-7.5	53.4*	-35.7	4.6
O=C([C@H]1[C@H](CO)[C@H]2Cn3c(ccc(-c4ccncc4)c3=O)[C@@H]1N2Cc1cccnc1)N1CCOCC1	0.0	/	/	8.3	/
O=C(C[C@@H]1C=C[C@@H](NS(=O)(=O)c2ccc(F)cc2)[C@H](CO)O1)NCc1ccncn1	0.0	/	/	7.8	/
CN(C)c1ccc(N=Nc2ccc3ncccc3c2)cc1	0.2	-3.0	51.9*	62.4*	19.2
CC(C)(C)C1CCc2c(sc(NC(=O)C3CC=CCC3C(=O)O)c2C#N)C1 (configuration not stated)	0.0	-19.1	27.1	7.2	55.9*
CNC[C@@H]1OCCCC[C@H](C)Oc2ccc(NC(=O)NC3CCCCC3)cc2C(=O)N([C@H](C)CO)C[C@@H]1C	-0.1	/	/	-10.2	/
Cc1ccoc1C(=O)Nc1ccc(CC(=O)O)cc1	/	-5.5	75.6*	/	14.3
CCN(CC)c1ccc2c(O)cc(=O)oc2c1	0.1	-4.8	85.5*	-135.6	-10.3
CC(=O)N1CCc2c(sc(NC(=O)C3CCN(S(=O)(=O)c4cccs4)CC3)c2C(N)=O)C1	-0.1	-6.5	-25.3	0.2	-5.0
Cc1ccc(N/N=C(\C#N)C(N)=S)cc1C	0.2	0.3	62.2*	/	57.6*
O=C(CSC(=S)N1CCCC1)c1ccccc1	-0.1	-5.7	45.2	-16.8	18.9
O=C(Nc1ccc2ccccc2c1)c1ccc(Cl)cc1	0.0	5.7	39.9	-17.3	-18.2
Cc1cccc(Nc2nc(N)c([N+](=O)[O-])c(N3CCN(C)CC3)n2)c1	0.0	-3.7	-19.4	-5.3	1.2
CCC(=O)Nc1ccc2c(c1)OC[C@H](C)N(C(=O)C1CC1)C[C@@H](C)[C@@H](OC)CN(C)C2=O	-0.4	/	/	7.9	/
O=C(CSc1ncnc2ccccc12)c1ccc2c(c1)OCCO2	0.0	-4.6	-70.5	-103.7	54.3*
Cc1ccc(NN=C2c3ccccc3-c3ccccc32)cc1	0.2	-3.5	39.6	-44.1	51.6*
CCN1[C@H](C(=O)NCCCN(C)C)[C@@H](CO)[C@@H]2Cn3c(ccc(-c4ccccc4OC)c3=O)[C@@H]21	1.6	/	/	-10.3	/
SMILES	Xi reactivation	CaV13 ICDI inh	TWEAK-Fn14 inh	LGR2 antag	TROY signal inh
COc1cc(Nc2nc(-c3ccccc3)c3cc(C)ccc3n2)cc(OC)c1OC	/	-3.8	69.1*	/	-12.7
C[C@@H]1CN([C@@H](C)CO)C(=O)c2cc(NS(=O)(=O)c3ccccc3)ccc2O[C@@H]1CN(C)CC1CCCCC1	0.2	/	/	9.0	/
C/C=C/c1ccc2c(c1)O[C@@H](CN(C)C(=O)Nc1ccc(C(F)(F)F)cc1)[C@H](C)CN([C@H](C)CO)S2(=O)=O	-0.6	/	/	21.5	/
C[C@@H]1CCCCO[C@@H](CN(C)S(=O)(=O)c2ccc(F)cc2)[C@H](C)CN([C@@H](C)CO)C(=O)c2cc(NS(=O)(=O)c3ccc(F)cc3)ccc2O1	0.0	/	/	-5.7	/
Cn1c2ccccc2c(=O)c2ccc(C#CC3(O)CCCCC3)cc21	0.1	19.6	96.6*	100.2*	90.8*
Cc1cc(N=Nc2ccc(C)c(N=Nc3cc(C)c(N)cc3N)c2)c(N)cc1N	0.2	-20.6	69.1*	37.6	49.1
Cc1ccc2nc(NC(=O)C3CCN(S(=O)(=O)c4cccc5nsnc45)CC3)sc2c1	-0.1	-4.6	92.2*	26.8	42.3
c1ccc(-c2nc3ccccc3o2)nc1	/	/	-2.5	/	-48.4
O=C(Nc1ccccn1)c1ccc(Cl)c(S(=O)(=O)N2CCc3ccccc32)c1	0.1	-2.2	56.3*	6.4	32.8
COc1ccc(Cn2c(O)c(C=Nc3ccccc3C(=O)O)c3ccccc3c2=O)cc1	-0.1	-1.9	43.9	19.9	52.0*
CN1C(=O)c2cc(NC(=O)Cc3cccs3)ccc2OC[C@H]2O[C@H](CC(=O)O)CC[C@@H]21	0.2	/	/	9.1	/
O=C(CN1CCCCC1)NC(=O)NC1CCCC1	0.0	-4.9	-18.2	/	-7.8
CN(C)c1ccc(N=Nc2cccc(F)c2)cc1	0.0	-7.3	51.7*	31.8	18.6
Fc1ccc(NC(=S)NNc2ncc(C(F)(F)F)cc2Cl)c(F)c1	0.0	-6.5	29.0	12.3	60.6*
CC(C)c1ccc(/C=C/C(=O)Nc2nncs2)cc1	0.0	-14.4	49.7	64.0*	36.6
Cc1cc(F)cc(-c2cc(C(=O)NCc3ccc(C(F)(F)F)cc3)[nH]n2)c1	0.4	-4.6	-22.6	11.8	17.2
COc1ccc(CN(C)C[C@@H]2Oc3ccc(NC(=O)C4CC4)cc3CC(=O)N([C@H](C)CO)C[C@H]2C)cc1	-0.3	/	/	-3.6	/
N#CC(C#N)=Cc1cc2ccccc2nc1N1CCOCC1	0.0	-6.3	34.9	16.5	27.9
N#CC(=C1C=CC(=NO)C(Cl)=C1)c1ccc(Cl)cc1	0.1	-3.8	64.0*	-15.1	26.8
O=S1(=O)N=C(Oc2cccc3ccccc23)c2ccccc21	/	-7.8	23.2	-17.3	57.6*
Cc1ccc2oc(/N=C(\N)NC(=O)C(C)(C)C)nc2c1	0.0	-4.6	103.5*	99.5*	92.1*
c1ccc(COc2ccc(-c3cc4nc(NCCOc5ccccc5)ccn4n3)cc2)cc1	0.2	-6.1	41.9	-35.5	-2.4
Cc1ccccc1-c1ccc([C@H]2[C@H]3CN(C(=O)Nc4ccc(F)cc4)CC(=O)N3[C@H]2CO)cc1	0.1	/	/	15.5	/
COc1cc(C(=O)/C=C/c2cccnc2)c([N+](=O)[O-])cc1OC	0.3	-5.2	35.8	63.7*	16.4
C=CCn1c(-c2ccc(OC)cc2)nc2ccccc21	/	-5.3	57.2*	/	/
